Measurements reported in ChEMBL document CHEMBL3621107, “Ring fusion strategy for synthesis and lead optimization of sulfur-substituted anthra[1,2-c][1,2,5]thiadiazole-6,11-dione derivatives as promising scaffold of antitumor agents” (Eur J Med Chem, 2015).

What was measured:
M14 = assay: Cytotoxicity against human M14 cells assessed as cell growth at 10 uM after 48 hrs by SRB assay relative to control; assay type: functional; details: M14, 48 h, read-out: Activity
Summary of the method: (§1)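 First-stage NCI-60 screen by the NCI Developmental Therapeutics Program. Each compound was tested once at a single concentration of 10 μM against the 60-cell-line panel. Growth percentage was reported for each cell line.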

SK-MEL-2 = assay: Cytotoxicity against human SK-MEL-2 cells assessed as cell growth at 10 uM after 48 hrs by SRB assay relative to control; assay type: functional; details: SK-MEL-2, 48 h, read-out: Activity
Summary of the method: (§2)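 First-stage NCI DTP one-dose screen against the 60 human tumour cell line panel. Compounds were tested at a single 10 μM level, and results are given as growth percentage.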

UACC-257 = assay: Cytotoxicity against human UACC257 cells assessed as cell growth at 10 uM after 48 hrs by SRB assay relative to control; assay type: functional; details: UACC-257, 48 h, read-out: Activity
Summary of the method: (§3)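 NCI-60 one-dose screen run by NCI DTP: each cell line exposed to a single 10 µM dose, and percentage growth recorded against untreated growth.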

OVCAR-5 = assay: Cytotoxicity against human OVCAR5 cells assessed as cell growth at 10 uM after 48 hrs by SRB assay relative to control; assay type: functional; details: OVCAR-5, 48 h, read-out: Activity; summary of the method: as §2
NCI/ADR-RES = assay: Cytotoxicity against human NCI/ADR-RES cells assessed as cell growth at 10 uM after 48 hrs by SRB assay relative to control; assay type: functional; details: read-out: Activity; summary of the method: as §2
786-0 = assay: Cytotoxicity against human 786-0 cells assessed as cell growth at 10 uM after 48 hrs by SRB assay relative to control; assay type: functional; details: 786-0, 48 h, read-out: Activity; summary of the method: as §1
ACHN = assay: Cytotoxicity against human ACHN cells assessed as cell growth at 10 uM after 48 hrs by SRB assay relative to control; assay type: functional; details: read-out: Activity; summary of the method: as §1
PC-3 [1] = assay: Cytotoxicity against human PC3 cells assessed as cell growth at 10 uM after 48 hrs by SRB assay relative to control; assay type: functional; details: PC-3, 48 h, read-out: Activity; summary of the method: as §2
MDA-MB-231 = assay: Cytotoxicity against human MDA-MB-231 cells assessed as cell growth at 10 uM after 48 hrs by SRB assay relative to control; assay type: functional; details: MDA-MB-231, 48 h, read-out: Activity; summary of the method: as §2
[2] = Cytotoxicity against human Hs578T cells assessed as cell growth at 10 uM after 48 hrs by SRB assay relative to control; assay type: functional; details: Hs-578T, read-out: Activity; summary of the method: as §1
T47D = assay: Cytotoxicity against human T47D cells assessed as cell growth at 10 uM after 48 hrs by SRB assay relative to control; assay type: functional; details: read-out: Activity; summary of the method: as §3
MDA-MB-468 = assay: Cytotoxicity against human MDA-MB-468 cells assessed as cell growth at 10 uM after 48 hrs by SRB assay relative to control; assay type: functional; details: MDA-MB-468, 48 h, read-out: Activity; summary of the method: as §2
PC-3 [3] = assay: Cytotoxicity against human PC3 cells after 48 hrs by SRB assay; assay type: functional, cell-based; details: PC-3, 48 h
Summary of the method: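 Second-stage NCI-60 panel run by the NCI Developmental Therapeutics Program, covering nine tumour subpanels. Five concentrations were tested: 0.01, 0.1, 1, 10 and 100 μM. Percentage growth at each level was plotted against log10 drug concentration. GI50, TGI and LC50 were read from these dose-response curves. Subpanel MID values were divided into the full-panel MID to give selectivity ratios.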

DU-145 = assay: Cytotoxicity against human DU145 cells after 72 hrs by MTT assay; assay type: functional, cell-based; details: DU-145, 72 h
Summary of the method: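 DU-145 cells grown in RPMI-1640 with 5% heat-inactivated fetal calf serum at 37 °C, 5% CO2. About 2×10^3 cells per well were seeded and incubated for 24 h. Compounds were dissolved in DMSO freshly and diluted into medium (vehicle 0.1% DMSO), then cells were exposed for 72 h. MTT was added for 3 h at 37 °C and absorbance read at 570 nm.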

HL-60(TB) = assay: Cytotoxicity against human HL-60(TB) cells assessed as cell growth at 10 uM after 48 hrs by SRB assay relative to control; assay type: functional; details: HL-60, 48 h, read-out: Activity
Summary of the method: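 NCI Developmental Therapeutics Program 60-cell-line screen, first stage: a single dose of 10 μM against the panel, reported as percentage growth.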

MOLT-4 = assay: Cytotoxicity against human MOLT4 cells assessed as cell growth at 10 uM after 48 hrs by SRB assay relative to control; assay type: functional; details: MOLT-4, 48 h, read-out: Activity; summary of the method: as §2
A549 = assay: Cytotoxicity against human A549 cells assessed as cell growth at 10 uM after 48 hrs by SRB assay relative to control; assay type: functional; details: A549, 48 h, read-out: Activity; summary of the method: as §1
HOP-62 = assay: Cytotoxicity against human HOP62 cells assessed as cell growth at 10 uM after 48 hrs by SRB assay relative to control; assay type: functional; details: HOP-62, 48 h, read-out: Activity; summary of the method: as §1
NCI-H226 = assay: Cytotoxicity against human NCI-H226 cells assessed as cell growth at 10 uM after 48 hrs by SRB assay relative to control; assay type: functional; details: NCI-H226, 48 h, read-out: Activity; summary of the method: as §2
NCI-H522 = assay: Cytotoxicity against human NCI-H522 cells assessed as cell growth at 10 uM after 48 hrs by SRB assay relative to control; assay type: functional; details: NCI-H522, 48 h, read-out: Activity; summary of the method: as §2
HCT-15 = assay: Cytotoxicity against human HCT15 cells assessed as cell growth at 10 uM after 48 hrs by SRB assay relative to control; assay type: functional; details: HCT-15, 48 h, read-out: Activity; summary of the method: as §1
KM12 = assay: Cytotoxicity against human KM12 cells assessed as cell growth at 10 uM after 48 hrs by SRB assay relative to control; assay type: functional; details: KM12, 48 h, read-out: Activity; summary of the method: as §1
SF-539 = assay: Cytotoxicity against human SF539 cells assessed as cell growth at 10 uM after 48 hrs by SRB assay relative to control; assay type: functional; details: SF-539, 48 h, read-out: Activity; summary of the method: as §2
SNB-19 = assay: Cytotoxicity against human SNB19 cells assessed as cell growth at 10 uM after 48 hrs by SRB assay relative to control; assay type: functional; details: SNB-19, 48 h, read-out: Activity; summary of the method: as §3
MDA-MB-435 = assay: Cytotoxicity against human MDA-MB-435 cells assessed as cell growth at 10 uM after 48 hrs by SRB assay relative to control; assay type: functional; details: MDA-MB-435, 48 h, read-out: Activity; summary of the method: as §2
SK-OV-3 = assay: Cytotoxicity against human SKOV3 cells assessed as cell growth at 10 uM after 48 hrs by SRB assay relative to control; assay type: functional; details: SK-OV-3, 48 h, read-out: Activity; summary of the method: as §2
A498 = assay: Cytotoxicity against human A498 cells assessed as cell growth at 10 uM after 48 hrs by SRB assay relative to control; assay type: functional; details: A498, 48 h, read-out: Activity; summary of the method: as §1
[4] = Cytotoxicity against human EKVX cells assessed as cell growth at 10 uM after 48 hrs by SRB assay relative to control; assay type: functional; details: read-out: Activity; summary of the method: as §1

Row | Compound | growth at 10 µM (M14) [%] | growth at 10 µM (SK-MEL-2) [%] | growth at 10 µM (UACC-257) [%] | growth at 10 µM (OVCAR-5) [%] | growth at 10 µM (NCI/ADR-RES) [%] | growth at 10 µM (786-0) [%] | growth at 10 µM (ACHN) [%] | growth at 10 µM (MDA-MB-231) [%] | growth at 10 µM (T47D) [%] | growth at 10 µM (MDA-MB-468) [%] | IC50 (PC-3 [3]) [µM] | IC50 (DU-145) [µM] | growth at 10 µM (A549) [%] | growth at 10 µM (HOP-62) [%] | growth at 10 µM (NCI-H226) [%] | growth at 10 µM (NCI-H522) [%] | growth at 10 µM (HCT-15) [%] | growth at 10 µM (SF-539) [%] | growth at 10 µM (SNB-19) [%] | growth at 10 µM (MDA-MB-435) [%] | also measured
1 | O=C1c2ccccc2C(=O)c2c1cc(SCc1ccc(Cl)cc1)c1nsnc21 | 126 | 110 | 78.7 | 104 | 95.7 | 118 | 94.3 | 95.2 | 83.8 | 83.4 | > 15 | 7.51 | 101 | 89.2 | 82.1 | 82.6 | 97.9 | 98 | 104 | – | growth at 10 µM (PC-3 [1]): 82.9%; growth at 10 µM [2]: 88.6%; growth at 10 µM (HL-60(TB)): 57.4%; growth at 10 µM (MOLT-4): 22.7%; growth at 10 µM (KM12): 105%
2 | Cc1ccc(Sc2cc3c(c4nsnc24)C(=O)c2ccccc2C3=O)c(C)c1 | 101 | 98.5 | 122 | 106 | 97.8 | 105 | 94.2 | 92.3 | 75.4 | 100 | > 15 | 15.9 | 110 | 79.3 | 1.5 | 96.8 | 83 | 100 | 102 | 106 | growth at 10 µM (SK-OV-3): 110%; growth at 10 µM (A498): 84.4%; growth at 10 µM (PC-3 [1]): 76.1%; growth at 10 µM [2]: 99.1%; growth at 10 µM (HL-60(TB)): 99.9%; growth at 10 µM (MOLT-4): 91%; growth at 10 µM [4]: 109%; growth at 10 µM (KM12): 96.4%
3 | O=C1c2ccccc2C(=O)c2c1cc(Sc1cccc(Cl)c1)c1nsnc21 | -76.4 | -53.2 | -84.6 | 109 | -15.1 | -2.06 | -92.5 | -29.1 | -42.3 | -79.2 | 5.64 | 1.75 | 107 | 42.1 | 78.1 | 7.18 | 18 | -52.7 | 56.9 | -82.3 | growth at 10 µM (SK-OV-3): 95.4%; growth at 10 µM [4]: 43.6%
4 | COc1ccc(Sc2cc3c(c4nsnc24)C(=O)c2ccccc2C3=O)cc1 | 92.9 | 99.2 | 118 | 103 | 97.6 | 94.9 | 102 | 87.6 | 89.7 | 113 | > 15 | 8.26 | 103 | 95.2 | 79.5 | 95.7 | 109 | 93.5 | 114 | 119 | growth at 10 µM (SK-OV-3): 106%; growth at 10 µM (A498): 84.8%; growth at 10 µM (PC-3 [1]): 82.8%; growth at 10 µM [2]: 96.7%; growth at 10 µM (HL-60(TB)): 103%; growth at 10 µM (MOLT-4): 82.9%; growth at 10 µM [4]: 149%; growth at 10 µM (KM12): 101%
5 | CCOc1cccc(Sc2cc3c(c4nsnc24)C(=O)c2ccccc2C3=O)c1 | 104 | 103 | 126 | 117 | 102 | 100 | 103 | 101 | 86.5 | 108 | > 15 | > 15 | 111 | 91.9 | 90.5 | 98.2 | 103 | 93.7 | 103 | 106 | growth at 10 µM (SK-OV-3): 99.4%; growth at 10 µM [4]: 102%
